Activity calls are given as the source filed them. The calls are words filed in the database; no cut-off is given here.
Assays:
[1] = Inhibition of recombinant Influenza A virus (A/Anhui/1/2013(H7N9)) Neuraminidase N9 expressed in baculovirus infected insect cells using 4-MU-NANA as substrate preincubated for 30 mins followed by substrate addition by microplate reader analysis
Procedure, shortened: (§1)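 Purified recombinant NA, with activity pre-set to roughly 10–50 nM in PBS, preincubated with serial 5-fold inhibitor dilutions in PBS (top 1 mM) at 37 °C for 30 min. MUNANA solution (167 μM, PBS) then added. Fluorescence read at ex 355/em 460 nm.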

Influenza A virus [2] = assay: Antiviral activity against Influenza A virus (A/Puerto Rico/8/34(H1N1)) infected in Balb/c mouse assessed as protection against lethal virus challenge by measuring mouse survival at 20 mg/kg administered intranasally as single dose at 2 hrs post infection measured up to 9 days post treatment; format: functional, organism-based; details: A/Puerto Rico/8/1934(H1N1)
Procedure, shortened: (§2)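 BALB/c mice (6 per group) inoculated intranasally under anaesthesia with 10^5 pfu in 40 μL PBS. Inhibitor given intranasally in 40 μL PBS, either daily for 7 days from day 1 or once at 2 h pi; PBS-treated infected and uninfected controls. Weight and survival followed for 14 days; death counted at 25% weight loss or moribund. Mantel–Cox test.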

Influenza A virus [3] = assay: Antiviral activity against Influenza A virus (A/Puerto Rico/8/34(H1N1)) infected in Balb/c mouse assessed as protection against lethal virus challenge by measuring body weight at 5 to 10 mg/kg qd administered intranasally for 7 days starting from 1 day post infection measured for 14 days; format: functional, organism-based; details: A/Puerto Rico/8/1934(H1N1); procedure, shortened: as §2
Influenza A virus [4] = assay: Antiviral activity against Influenza A virus (A/Puerto Rico/8/34(H1N1)) infected in Balb/c mouse assessed as immune cell infiltration in lungs at 5 mg/kg qd administered intranasally for 7 days starting from 1 day post infection by hematoxylin and eosin staining based microscopic analysis; format: functional, organism-based; details: A/Puerto Rico/8/1934(H1N1)
[5] = Binding affinity to recombinant Influenza A virus (A/Moscow/10/99(H3N2)) Neuraminidase N2 expressed in baculovirus infected insect cells measured up to 400 sec by surface plasmon resonance analysis; design: species or system Influenza A virus (A/Moscow/10/1999(H3N2))
Procedure, shortened: (§3)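 NA covalently immobilised on CM5 chip by amine coupling. Analyte passed over at several concentrations in running buffer. BSA served as negative control protein. Constants from a steady-state affinity model; triplicate experiments.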

Influenza A virus [6] = assay: Antiviral activity against Influenza A virus (A/Puerto Rico/8/34(H1N1)) infected in Balb/c mouse assessed as bronchial wall thickening in lungs at 5 mg/kg qd administered intranasally for 7 days starting from 1 day post infection by hematoxylin and eosin staining based microscopic analysis; format: functional, organism-based; details: A/Puerto Rico/8/1934(H1N1)
Influenza A virus [7] = assay: Antiviral activity against Influenza A virus (A/Puerto Rico/8/34(H1N1)) infected in Balb/c mouse assessed as immune cell infiltration in lungs at 20 mg/kg qd administered intranasally as single dose at 2 hrs post infection measured after 7 days post infection by hematoxylin and eosin staining based microscopic analysis; format: functional, organism-based; details: A/Puerto Rico/8/1934(H1N1)
Influenza A virus [8] = assay: Antiviral activity against Influenza A virus (A/Puerto Rico/8/34(H1N1)) infected in Balb/c mouse assessed as bronchial wall thickening in lungs at 20 mg/kg qd administered intranasally as single dose at 2 hrs post infection measured after 7 days post infection by hematoxylin and eosin staining based microscopic analysis; format: functional, organism-based; details: A/Puerto Rico/8/1934(H1N1)
Influenza A virus [9] = assay: Antiviral activity against Influenza A virus (A/Puerto Rico/8/34(H1N1)) assessed as decrease in lung lesions at 20 mg/kg qd administered intranasally as single dose at 2 hrs post infection measured after 7 days post infection by hematoxylin and eosin staining based microscopic analysis; format: functional, organism-based; details: A/Puerto Rico/8/1934(H1N1)
Influenza A virus [10] = assay: Antiviral activity against Influenza A virus (A/Puerto Rico/8/34(H1N1)) assessed as decrease in lung lesions at 10 mg/kg qd administered intranasally for 7 days starting from 1 day post infection by hematoxylin and eosin staining based microscopic analysis; format: functional, organism-based; details: A/Puerto Rico/8/1934(H1N1)
Influenza A virus [11] = assay: Antiviral activity against Influenza A virus (A/Puerto Rico/8/34(H1N1)) infected in Balb/c mouse assessed as respiratory epithelium desquamation at 5 mg/kg qd administered intranasally for 7 days starting from 1 day post infection by hematoxylin and eosin staining based microscopic analysis; format: functional, organism-based; details: A/Puerto Rico/8/1934(H1N1)
Influenza A virus [12] = assay: Antiviral activity against Influenza A virus (A/Puerto Rico/8/34(H1N1)) infected in Balb/c mouse assessed as protection against lethal virus challenge by measuring body weight at 20 mg/kg administered intranasally as single dose at 2 hrs post infection measured up to 9 days post treatment; format: functional, organism-based; details: A/Puerto Rico/8/1934(H1N1); procedure, shortened: as §2
Influenza A virus [13] = assay: Antiviral activity against Influenza A virus (A/Anhui/1/2013(H7N9)) expressing A/Puerto Rico/8/34(H1N1) genes infected in MDCK cells assessed as reduction in viral replication after 72 hrs by hemagglutination test; format: functional, organism-based
[14] = Inhibition of recombinant Influenza A virus (A/Moscow/10/99(H3N2)) Neuraminidase N2 expressed in baculovirus infected insect cells using 4-MU-NANA as substrate preincubated for 30 mins followed by substrate addition by microplate reader analysis; design: species or system Influenza A virus (A/Moscow/10/1999(H3N2)); procedure, shortened: as §1
Influenza A virus [15] = assay: Antiviral activity against Influenza A virus (A/Puerto Rico/8/34(H1N1)) infected in Balb/c mouse assessed as respiratory epithelium desquamation at 20 mg/kg qd administered intranasally as single dose at 2 hrs post infection measured after 7 days post infection by hematoxylin and eosin staining based microscopic analysis; format: functional, organism-based; details: A/Puerto Rico/8/1934(H1N1)
Influenza A virus H3N2 [16] = assay: Antiviral activity against Influenza A virus (A/Moscow/10/99(H3N2)) expressing A/Puerto Rico/8/34(H1N1) genes infected in MDCK cells assessed as reduction in viral replication after 72 hrs by hemagglutination test; format: functional, organism-based, A/Moscow/10/1999(H3N2)
Influenza A virus [17] = assay: Antiviral activity against Influenza A virus (A/Puerto Rico/8/34(H1N1)) infected in Balb/c mouse assessed as protection against lethal virus challenge by measuring mouse survival at 5 to 10 mg/kg qd administered intranasally for 7 days starting from 1 day post infection measured for 14 days; format: functional, organism-based; details: A/Puerto Rico/8/1934(H1N1); procedure, shortened: as §2
[18] = molecular target: Neuraminidase (Influenza A virus (A/Memphis/1/1971(H3N2))) (UniProt P03471); assay: Binding affinity to recombinant Influenza A virus (A/Moscow/10/99(H3N2)) Neuraminidase N2 expressed in baculovirus infected insect cells at 100 to 1000 nM measured up to 160 sec by surface plasmon resonance analysis; procedure, shortened: as §3
MDCK = assay: Cytotoxicity against MDCK cells assessed as reduction in cell viability after 72 hrs by MTT assay; format: cell-based, Canis lupus familiaris; details: dog
[19] = Aqueous solubility of compound; format: physicochemical; details: buffer
Influenza A virus [20] = assay: Antiviral activity against Influenza A virus (A/Puerto Rico/8/34(H1N1)) infected in Balb/c mouse assessed as protection against lethal virus challenge by measuring mouse survival at 20 mg/kg administered intranasally as single dose at 2 hrs post infection measured up to 14 days post treatment relative to control; format: functional, A/Puerto Rico/8/1934(H1N1); procedure, shortened: as §2
Influenza A virus [21] = assay: Antiviral activity against Influenza A virus (A/Puerto Rico/8/34(H1N1)) infected in MDCK cells assessed as plaque reduction after 72 hrs by toluidine blue staining based method; format: functional, A/Puerto Rico/8/1934(H1N1)
Influenza A virus H3N2 [22] = assay: Induction of viral aggregation in Influenza A virus (A/Moscow/10/99(H3N2)) at 1 mM after 3 hrs by transmission electron microscopic analysis; format: functional, organism-based; details: A/Moscow/10/1999(H3N2)
Procedure, shortened: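 Virus (10^7 pfu in 150 μL DMEM) incubated at 37 °C for 3 h with 10 μL of 1 mM inhibitor stock in PBS, or without; then processed for transmission electron microscopy.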

Influenza A virus [23] = assay: Antiviral activity against Influenza A virus (A/Puerto Rico/8/34(H1N1)) infected in Balb/c mouse assessed as protection against lethal virus challenge by measuring body weight at 20 mg/kg administered intranasally as single dose at 2 hrs post infection measured up to 14 days post treatment relative to control; format: functional, A/Puerto Rico/8/1934(H1N1); procedure, shortened: as §2
[24] = Half life in Sprague-Dawley rat at 6 umol/kg, iv by HPLC analysis; format: ADME, organism-based; details: in vivo
Procedure, shortened: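 Rats (n = 5) received a single tail-vein injection in physiological saline. Plasma levels measured by HPLC, using a reversed-phase C18 gradient with ammonium-containing aqueous/acetonitrile eluents over 5 min at 0.6 mL/min.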

[25] = Influenza A virus, A/Moscow/10/1999(H3N2), MDCK, 72 h, read-out: EC50

Chain of Neuraminidase (Influenza A virus (A/Memphis/1/1971(H3N2))) (P03471 whole entry): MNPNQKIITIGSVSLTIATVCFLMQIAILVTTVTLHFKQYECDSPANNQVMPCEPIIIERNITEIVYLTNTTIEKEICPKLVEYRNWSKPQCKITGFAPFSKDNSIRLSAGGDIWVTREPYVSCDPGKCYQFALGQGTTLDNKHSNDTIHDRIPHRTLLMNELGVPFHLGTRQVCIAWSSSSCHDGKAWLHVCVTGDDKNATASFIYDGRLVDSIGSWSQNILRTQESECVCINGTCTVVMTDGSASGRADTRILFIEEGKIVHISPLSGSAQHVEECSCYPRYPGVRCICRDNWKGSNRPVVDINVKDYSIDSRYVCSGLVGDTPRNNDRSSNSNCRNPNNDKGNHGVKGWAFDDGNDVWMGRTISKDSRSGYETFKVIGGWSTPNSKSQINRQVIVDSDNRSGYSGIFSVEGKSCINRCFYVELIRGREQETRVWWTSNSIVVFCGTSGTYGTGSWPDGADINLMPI

CC(=O)N[C@H]1[C@H]([C@H](O)[C@H](O)CO)OC(C(=O)O)=C[C@@H]1NC(=N)N [ZANAMIVIR]
IC50 [1]: 1.5 nM
Activity (Influenza A virus [2]): inactive
Activity (Influenza A virus [3]): Active
Activity (Influenza A virus [4]): inactive
Kd [5]: 1.1 nM
Activity (Influenza A virus [6]): inactive
Activity (Influenza A virus [7]): inactive
Activity (Influenza A virus [8]): inactive
Activity (Influenza A virus [9]): inactive
Activity (Influenza A virus [10]): inactive
Activity (Influenza A virus [11]): inactive
Activity (Influenza A virus [12]): inactive
EC50 (Influenza A virus [13]): 6.1 nM
IC50 [14]: 3 nM
Activity (Influenza A virus [15]): inactive
EC50 (Influenza A virus H3N2 [16]; [25]): 17.7 nM
Activity (Influenza A virus [17]): Active

COCCOCCOCCOCCOCCOCCOCCOCCOCCOCc1cn(CC(Cn2cc(COCCOCCOCCOCCOCCOCCOCCOCCOCCOC)nn2)(Cn2cc(COCCOCCOCCOCCOCCOCCOCCOCCOCCOC)nn2)Cn2cc(COCCOCCOCCOCCOCCOCCOCCOCCOCCOC)nn2)nn1
Activity [18]: inactive
Activity (MDCK): Non-Toxic
EC50 (Influenza A virus H3N2 [16]): Not Active

CC(=O)N[C@@H]1[C@H]([C@@H](OC(=O)NCCOCCOCCOCCOCCOCCOCc2cn(CC(Cn3cc(COCCOCCOCCOCCOCCOCCNC(=O)O[C@@H]([C@@H]4OC(C(=O)O)=C[C@H](NC(=N)N)[C@H]4NC(C)=O)[C@H](O)CO)nn3)(Cn3cc(COCCOCCOCCOCCOCCOCCNC(=O)O[C@@H]([C@@H]4OC(C(=O)O)=C[C@H](NC(=N)N)[C@H]4NC(C)=O)[C@H](O)CO)nn3)Cn3cc(COCCOCCOCCOCCOCCOCCNC(=O)O[C@@H]([C@@H]4OC(C(=O)O)=C[C@H](NC(=N)N)[C@H]4NC(C)=O)[C@H](O)CO)nn3)nn2)[C@H](O)CO)OC(C(=O)O)=C[C@@H]1NC(=N)N (stereo partly specified)
solubility [19]: Soluble
IC50 [1]: 1 nM
Kd [5]: 1.5 nM
IC50 [14]: 3.8 nM

CC(=O)N[C@H]1[C@H]([C@H](OC(=O)NCCOCCOCCOCCOCCOCCOCCOCCOCCOCCOCCOCCOCc2cn(CC(Cn3cc(COCCOCCOCCOCCOCCOCCOCCOCCOCCOCCOCCOCCNC(=O)O[C@@H]([C@@H]4OC(C(=O)O)=C[C@H](NC(=N)N)[C@H]4NC(C)=O)[C@H](O)CO)nn3)(Cn3cc(COCCOCCOCCOCCOCCOCCOCCOCCOCCOCCOCCOCCNC(=O)O[C@@H]([C@@H]4OC(C(=O)O)=C[C@H](NC(=N)N)[C@H]4NC(C)=O)[C@H](O)CO)nn3)Cn3cc(COCCOCCOCCOCCOCCOCCOCCOCCOCCOCCOCCOCCNC(=O)O[C@@H]([C@@H]4OC(C(=O)O)=C[C@H](NC(=N)N)[C@H]4NC(C)=O)[C@H](O)CO)nn3)nn2)[C@H](O)CO)OC(C(=O)O)=C[C@@H]1NC(=N)N (stereo partly specified)
solubility [19]: Soluble
IC50 [1]: 0.8 nM
Activity (Influenza A virus [20]): 100%
Activity (Influenza A virus [3]): Active
Activity (Influenza A virus [4]): Active
Activity (Influenza A virus [21]): <4 nM
Activity (Influenza A virus [6]): Active
Activity (Influenza A virus [7]): Active
Activity (Influenza A virus H3N2 [22]): inactive
Activity (Influenza A virus [23]): 100%
Activity (Influenza A virus [8]): Active
half-life [24]: 72 min
Activity (Influenza A virus [9]): Active
Activity (Influenza A virus [10]): Active
Activity (MDCK): Non-Toxic
Activity (Influenza A virus [11]): Active
EC50 (Influenza A virus [13]): 1.2 nM
IC50 [14]: 2.8 nM
Activity (Influenza A virus [15]): Active
EC50 (Influenza A virus H3N2 [16]; [25]): 3.5 nM
Activity (Influenza A virus [17]): Active

CCC(CC)O[C@@H]1C=C(C(=O)O)C[C@H](N)[C@H]1NC(C)=O [OSELTAMIVIR CARBOXYLATE]
IC50 [1]: 0.8 nM
Activity (MDCK): Non-Toxic
EC50 (Influenza A virus [13]): 12.3 nM
IC50 [14]: 0.4 nM
EC50 (Influenza A virus H3N2 [16]; [25]): 7.1 nM

CC(=O)N[C@H]1[C@H]([C@H](O)[C@H](O)CO)OC(C(=O)O)=C[C@@H]1N=C(N)N [ZANAMIVIR]
half-life [24]: 32 min
Activity (MDCK): Non-Toxic

CC(=O)N[C@H]1[C@H]([C@H](OC(=O)NCCOCCOCCOCc2cn(CC(Cn3cc(COCCOCCOCCNC(=O)O[C@@H]([C@@H]4OC(C(=O)O)=C[C@H](NC(=N)N)[C@H]4NC(C)=O)[C@H](O)CO)nn3)(Cn3cc(COCCOCCOCCNC(=O)O[C@@H]([C@@H]4OC(C(=O)O)=C[C@H](NC(=N)N)[C@H]4NC(C)=O)[C@H](O)CO)nn3)Cn3cc(COCCOCCOCCNC(=O)O[C@@H]([C@@H]4OC(C(=O)O)=C[C@H](NC(=N)N)[C@H]4NC(C)=O)[C@H](O)CO)nn3)nn2)[C@H](O)CO)OC(C(=O)O)=C[C@@H]1NC(=N)N (stereo partly specified)
solubility [19]: Soluble
IC50 [1]: 2.5 nM
Kd [5]: 2.2 nM
IC50 [14]: 6.2 nM

Reference: ChEMBL document CHEMBL4425127 (J Med Chem, 2016)
